Active and inactive are the calls of the source. The calls are words filed in the database; no cut-off is given here.
Experiments:
[1] = target: T1, Transcriptional enhancer factor TEF-1 (Homo sapiens, UniProt P28347); assay: Inhibition of Gal4-fused TEAD1 (unknown origin) interaction with YAP expressed in human HeLa cells assessed as basal transcriptional activity level up to 100 uM after 6 hrs by nanoluciferase reporter gene assay; format: cell-based
[2] = tested on: VSMC; assay: Inhibition of GAPDH m-RNA expression in rat VSMC at 60 uM by RT-qPCR analysis; format: functional, cell-based
In short: (§1)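 Rat aortic VSMCs (male Sprague-Dawley, 10% FCS/DMEM) were treated with 60 μM compound for 6 h; n = 3. Total RNA was reverse-transcribed with random primers and quantified by SYBR Green qPCR. Data were normalized to nonstimulated controls.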

[3] = tested on: VSMC; assay: Antimigratory activity in […] incubated for overnight followed by media replacement and measured every hour for 24 hrs by phase contrast microscopic analysis; format: functional, cell-based
In short: (§2)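 IncuCyte real-time scratch wound assay. Cells were seeded in 96-well plates and grown 36 h, then pretreated overnight with compound. Wells were scratched and the medium was replaced with compound-containing medium. Phase-contrast images of the wound were taken hourly for 24 h and relative wound confluence was calculated; n = 4.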

[4] = tested on: MCF7; assay: Antiproliferative activity against human MCF7 assessed as reduction in EdU incorporation up to 40 uM after 24 hrs by Hoechst 33342 staining-based fluorescence assay; format: functional, cell-based
[5] = target: T1, Transcriptional enhancer factor TEF-1; assay: Binding affinity to TEAD1 (194 to 411 residues) (unknown origin) by ITC assay
In short: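 Isothermal titration calorimetry with purified recombinant TEAD1 (residues 194–411). The GST tag was removed by PreScission protease cleavage at 4 °C for 18 h, glutathione was removed by dialysis against PBS, and free GST was removed with glutathione resin.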

[6] = tested on: VSMC; assay: Inhibition of TBP m-RNA expression in rat VSMC at 60 uM by RT-qPCR analysis; format: functional, cell-based; in short: as §1
[7] = tested on: VSMC; assay: Inhibition of PGK1 m-RNA expression in rat VSMC at 60 uM by RT-qPCR analysis; format: functional, cell-based; in short: as §1
[8] = tested on: HeLa; assay: Inhibition of TEAD in human HeLa cells assessed as reduction in CCN1 m-RNA expression incubated for 2 hrs followed by compound wash out and re-treatment for 4 hrs by NanoGlo assay; format: cell-based
[9] = target: T2, Transcriptional enhancer factor TEF-3 (Homo sapiens, UniProt Q15561); assay: Inhibition of Gal4-fused TEAD4 (unknown origin) interaction with YAP expressed in human HeLa cells assessed as basal transcriptional activity level after 6 hrs by nanoluciferase reporter gene assay; format: cell-based
T2 sequence (Q15561 whole entry, the tested form may be a part): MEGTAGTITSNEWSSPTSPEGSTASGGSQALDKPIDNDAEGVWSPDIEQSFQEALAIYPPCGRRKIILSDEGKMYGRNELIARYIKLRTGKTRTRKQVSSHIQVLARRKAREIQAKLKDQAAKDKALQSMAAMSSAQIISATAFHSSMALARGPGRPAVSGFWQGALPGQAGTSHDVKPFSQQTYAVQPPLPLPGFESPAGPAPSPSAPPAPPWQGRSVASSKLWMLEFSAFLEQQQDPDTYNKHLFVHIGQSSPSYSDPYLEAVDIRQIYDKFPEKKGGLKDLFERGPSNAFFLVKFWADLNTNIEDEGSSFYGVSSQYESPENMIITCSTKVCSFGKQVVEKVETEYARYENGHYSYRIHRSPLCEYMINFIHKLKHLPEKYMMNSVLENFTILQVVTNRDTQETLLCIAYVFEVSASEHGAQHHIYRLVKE

[10] = organism: Rattus norvegicus; assay: Inhibition of TEAD in rat VSMC assessed as reduction in MYOC m-RNA expression at 60 uM by RT-qPCR analysis; in short: as §1
[11] = target: T3, Serum response factor (Homo sapiens) (UniProt P11831); assay: Inhibition of SRF (unknown origin) mediated VP16 transcription expressed in human HeLa cells assessed as basal transcriptional activity level up to 100 uM after 6 hrs by nanoluciferase reporter gene assay; format: cell-based
T3 sequence (whole entry): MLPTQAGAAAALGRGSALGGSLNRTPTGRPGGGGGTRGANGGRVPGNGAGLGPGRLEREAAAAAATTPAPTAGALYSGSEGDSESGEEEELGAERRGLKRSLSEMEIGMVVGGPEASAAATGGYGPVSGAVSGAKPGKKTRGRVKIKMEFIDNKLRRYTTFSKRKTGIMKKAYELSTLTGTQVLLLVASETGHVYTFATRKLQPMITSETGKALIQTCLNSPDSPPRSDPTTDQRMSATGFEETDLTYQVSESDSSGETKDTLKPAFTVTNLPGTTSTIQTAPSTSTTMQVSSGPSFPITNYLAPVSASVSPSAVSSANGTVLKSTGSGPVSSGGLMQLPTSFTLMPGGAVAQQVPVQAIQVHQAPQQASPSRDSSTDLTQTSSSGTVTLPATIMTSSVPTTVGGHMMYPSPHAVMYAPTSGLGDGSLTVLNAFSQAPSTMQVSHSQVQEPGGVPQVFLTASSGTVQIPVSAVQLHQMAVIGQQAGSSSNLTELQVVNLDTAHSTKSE

[12] = tested on: VSMC; assay: Antiproliferative activity against rat VSMC assessed as reduction in EdU incorporation after 18 hrs by Hoechst 33342 staining-based fluorescence assay; format: functional, cell-based
[13] = organism: Rattus norvegicus; assay: Inhibition of TEAD in rat VSMC assessed as reduction in PAI1 m-RNA expression at 60 uM by RT-qPCR analysis; in short: as §1
[14] = tested on: VSMC; assay: Antimigratory activity in rat VSMC incubated for overnight followed by media replacement and measured every hour for 24 hrs by phase contrast microscopic analysis; format: functional, cell-based; in short: as §2
[15] = tested on: VSMC; assay: Antiproliferative activity against human VSMC assessed as reduction in EdU incorporation after 18 hrs by Hoechst 33342 staining-based fluorescence assay; format: functional, cell-based
[16] = target: T4, Transcriptional enhancer factor TEF-4 (Homo sapiens, UniProt Q15562); assay: Inhibition of Gal4-fused TEAD2 (unknown origin) interaction with YAP expressed in human HeLa cells assessed as basal transcriptional activity level after 6 hrs by nanoluciferase reporter gene assay; format: cell-based
T4 sequence (Q15562 whole entry, the tested form may be a part): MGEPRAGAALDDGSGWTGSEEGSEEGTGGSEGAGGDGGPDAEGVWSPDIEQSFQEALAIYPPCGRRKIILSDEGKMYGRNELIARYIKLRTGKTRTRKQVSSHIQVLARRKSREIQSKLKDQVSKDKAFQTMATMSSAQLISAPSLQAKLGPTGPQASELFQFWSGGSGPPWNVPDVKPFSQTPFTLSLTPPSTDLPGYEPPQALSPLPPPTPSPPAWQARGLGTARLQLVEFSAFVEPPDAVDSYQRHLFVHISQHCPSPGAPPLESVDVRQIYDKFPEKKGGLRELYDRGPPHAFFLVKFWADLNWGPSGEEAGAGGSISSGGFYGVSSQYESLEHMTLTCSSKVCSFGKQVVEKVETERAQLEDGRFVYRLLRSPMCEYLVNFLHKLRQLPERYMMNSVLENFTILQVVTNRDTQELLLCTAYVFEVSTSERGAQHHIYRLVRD

[17] = organism: Rattus norvegicus; assay: Inhibition of TEAD in rat VSMC assessed as reduction in CTGF m-RNA expression at 60 uM by RT-qPCR analysis; in short: as §1
[18] = tested on: HeLa; assay: Cytotoxicity against human HeLa cells assessed as reduction in cell viability by measuring ethidium homodimer-1 uptake at 20 uM preincubated for 10 mins followed by ethidium homodimer-1 addition measured after 10 mins by fluorescence assay; format: cell-based
In short: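 Live/dead cell viability assay in HeLa cells. Maximum death was set by treating cells 10 min with 0.1% Triton-X, then 10 min with 0.4 μM ethidium homodimer-1. Fluorescence was read on a plate reader.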

[19] = target: T4, Transcriptional enhancer factor TEF-4; assay: Inhibition of Gal4-fused TEAD2 (unknown origin) interaction with YAP expressed in human HeLa cells assessed as basal transcriptional activity level up to 100 uM after 6 hrs by nanoluciferase reporter gene assay; format: cell-based
[20] = tested on: VSMC; assay: Inhibition of 36B4 m-RNA expression in rat VSMC at 60 uM by RT-qPCR analysis; format: functional, cell-based; in short: as §1
[21] = tested on: HeLa; assay: Inhibition of TNT1 m-RNA expression in human HeLa cells incubated for 2 hrs followed by compound wash out and re-treatment for 4 hrs by NanoGlo assay; format: functional, cell-based
[22] = organism: Rattus norvegicus; assay: Inhibition of TEAD in rat VSMC assessed as reduction in MAYDM m-RNA expression at 60 uM by RT-qPCR analysis; in short: as §1
[23] = target: T2, Transcriptional enhancer factor TEF-3; assay: Inhibition of Gal4-fused TEAD4 (unknown origin) interaction with YAP expressed in human HeLa cells assessed as basal transcriptional activity level up to 100 uM after 6 hrs by nanoluciferase reporter gene assay; format: cell-based
[24] = target: T1, Transcriptional enhancer factor TEF-1; assay: Inhibition of Gal4-fused TEAD1 (unknown origin) interaction with YAP expressed in human HeLa cells assessed as basal transcriptional activity level after 6 hrs by nanoluciferase reporter gene assay; format: cell-based
[25] = Inhibition of TEAD in rat VSMC assessed as reduction in CCN1 m-RNA expression incubated for 2 hrs followed by compound wash out and re-treatment for 4 hrs by NanoGlo assay
[26] = organism: Rattus norvegicus; assay: Inhibition of TEAD in rat VSMC assessed as reduction in CCN1 protein expression up to 60 uM by Western blot analysis
In short: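 VSMCs were treated with compound over a concentration range for 16 h; n = 4. CCN1 protein in total cell lysates was measured by Western blot with GAPDH probed alongside.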

T1 sequence (P28347 whole entry, the tested form may be a part): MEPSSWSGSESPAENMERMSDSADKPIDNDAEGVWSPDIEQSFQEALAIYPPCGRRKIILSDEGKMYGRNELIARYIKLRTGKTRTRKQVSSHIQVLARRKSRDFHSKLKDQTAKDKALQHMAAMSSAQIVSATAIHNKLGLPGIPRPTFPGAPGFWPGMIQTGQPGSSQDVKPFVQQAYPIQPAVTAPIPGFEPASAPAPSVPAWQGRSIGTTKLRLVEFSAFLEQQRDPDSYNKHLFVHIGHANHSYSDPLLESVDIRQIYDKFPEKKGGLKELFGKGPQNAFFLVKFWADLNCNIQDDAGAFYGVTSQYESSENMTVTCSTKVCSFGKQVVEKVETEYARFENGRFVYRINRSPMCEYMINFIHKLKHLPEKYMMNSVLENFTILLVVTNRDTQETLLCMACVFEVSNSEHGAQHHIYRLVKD

SMILES: Cc1ccc2c(c1)c1c3n2CCNC3CCC1 (configuration not stated) [PIRLINDOLE]
- inhibition [1]: Active
- inhibition [2]: inactive
- Activity [3]: Dose-dependent effect
- Activity [4]: inactive
- Kd [5]: 12 µM
- inhibition [6]: inactive
- inhibition [7]: inactive
- inhibition [8]: Dose-dependent effect
- IC50 [9]: 36 µM
- inhibition [10]: Active
- inhibition [11]: inactive
- Activity [12]: Dose-dependent effect
- EC50 [12]: 10 µM
- inhibition [13]: Active
- Activity [14]: Dose-dependent effect
- EC50 [15]: 1.5 µM
- IC50 [16]: 33 µM
- inhibition [17]: Active
- Activity [18]: Non-Toxic
- inhibition [19]: Active
- inhibition [20]: inactive
- inhibition [21]: inactive
- inhibition [22]: Active
- inhibition [23]: Active
- IC50 [24]: 40 µM
- EC50 [25]: 48 µM
- inhibition [26]: Active
